Measured values published in ChEMBL document CHEMBL1154676, “Synthetic mRNA splicing modulator compounds with in vivo antitumor activity” (J Med Chem, 2009).

What was measured:
U-251 = experiment: Growth inhibition of human U251 cells by sulforhodamine B assay; type: functional
SNB-75 = experiment: Growth inhibition of human SNB75 cells by sulforhodamine B assay; type: functional
SF-295 = experiment: Growth inhibition of human SF295 cells by sulforhodamine B assay; type: functional
HT-29 = experiment: Growth inhibition of human HT-29 cells by sulforhodamine B assay; type: functional
COLO 205 = experiment: Growth inhibition of human COLO205 cells by sulforhodamine B assay; type: functional
NCI-H460 = experiment: Growth inhibition of human NCI-H460 cells by sulforhodamine B assay; type: functional
NCI-H226 = experiment: Growth inhibition of human NCI-H226 cells by sulforhodamine B assay; type: functional
[1] = Growth inhibition of human […] cells by sulforhodamine B assay; type: functional
CCRF-CEM = experiment: Growth inhibition of human CCRF-CEM cells by sulforhodamine B assay; type: functional
[2] = Cytotoxicity against human BT-14 cells after 72 hrs by XTT assay; type: functional, cell-based; details: BT-14, 72 h
Summary of the method: (§1)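 Cells grown at 37 °C, 5% CO2; HFF in DMEM with 10% FBS, PrEC in prostate epithelial growth medium. Adherent lines seeded overnight, suspension lines same day; compounds diluted from DMSO stocks into media at various final concentrations, 72 h exposure. XTT reagent added 4 h, absorbance 490 nm (reference 690 nm). Growth as % of vehicle; IC50 from sigmoidal dose-response fit; mean ± SEM, three independent experiments.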

Ramos = experiment: Cytotoxicity against human Ramos cells after 72 hrs by XTT assay; type: functional, cell-based; summary of the method: as §1
[3] = Cytotoxicity against human JeKo1 cells after 72 hrs by XTT assay; type: functional, cell-based; details: JeKo-1, 72 h; summary of the method: as §1
Mus musculus [4] = experiment: Toxicity in NOD/SCID mouse assessed as total protein level at 5 to 50 mg/kg, […] for 5 days; type: organism-based; design: dose 5-50 mg/kg; details: in vivo, po, 120 h
Mus musculus [5] = experiment: Toxicity in NOD/SCID mouse assessed as total necropsies at 5 to 50 mg/kg, […] for 5 days; type: organism-based; design: dose 5-50 mg/kg; details: in vivo, po, 120 h
Mus musculus [6] = experiment: Toxicity in NOD/SCID mouse assessed as blood urea nitrogen level at 5 to 50 mg/kg, iv and po for 5 days; type: organism-based; design: dose 5-50 mg/kg, route oral; details: in vivo, 120 h
MDA-MB-468 = experiment: Growth inhibition of human MDA-MB-468 cells by sulforhodamine B assay; type: functional
BT-549 = experiment: Growth inhibition of human BT549 cells by sulforhodamine B assay; type: functional
[7] = Growth inhibition of human Hs 578T cells by sulforhodamine B assay; type: functional
MDA-MB-231 = experiment: Growth inhibition of human MDA-MB-231 cells by sulforhodamine B assay; type: functional
UO-31 = experiment: Growth inhibition of human UO31 cells by sulforhodamine B assay; type: functional
786-0 = experiment: Growth inhibition of human 786-0 cells by sulforhodamine B assay; type: functional
OVCAR-8 = experiment: Growth inhibition of human OVCAR8 cells by sulforhodamine B assay; type: functional
UACC-62 = experiment: Growth inhibition of human UACC62 cells by sulforhodamine B assay; type: functional
M14 = experiment: Growth inhibition of human M14 cells by sulforhodamine B assay; type: functional
[8] = read-out: Log10GI50 (converted)
[9] = read-out: Log10LC50 (converted)

SMILES: CC(/C=C/[C@@H]1C[C@]2(CO2)CC(C)(C)O1)=C\C[C@H]1CC[C@@H](NC(=O)/C=C\[C@H](C)OC(=O)C(C)C)CC1
- GI50 (U-251; [8]): 0.363 µM
- CC50 (U-251; [9]): > 100 µM
- TGI (U-251; read-out: Log10TGI (converted)): > 100 µM
- GI50 (SNB-75; [8]): 5.37 µM
- CC50 (SNB-75; [9]): > 100 µM
- TGI (SNB-75; read-out: Log10TGI (converted)): > 100 µM
- GI50 (SF-295; [8]): 0.339 µM
- CC50 (SF-295; [9]): > 100 µM
- TGI (SF-295; read-out: Log10TGI (converted)): 2.51 µM
- GI50 (HT-29; [8]): 0.191 µM
- CC50 (HT-29; [9]): > 100 µM
- TGI (HT-29; read-out: Log10TGI (converted)): 10 µM
- GI50 (COLO 205; [8]): 0.263 µM
- CC50 (COLO 205; [9]): > 100 µM
- TGI (COLO 205; read-out: Log10TGI (converted)): 1.12 µM
- GI50 (NCI-H460; [8]): 0.501 µM
- CC50 (NCI-H460; [9]): > 100 µM
- TGI (NCI-H460; read-out: Log10TGI (converted)): > 100 µM
- GI50 (NCI-H226; [8]): 2.45 µM
- CC50 (NCI-H226; [9]): > 100 µM
- TGI (NCI-H226; read-out: Log10TGI (converted)): > 100 µM
- GI50 [1, 8]: 0.427 µM
- CC50 [1, 9]: > 100 µM
- TGI ([1]; read-out: Log10TGI (converted)): 4.68 µM
- GI50 (CCRF-CEM; [8]): 0.0479 µM
- CC50 (CCRF-CEM; [9]): > 100 µM
- TGI (CCRF-CEM; read-out: Log10TGI (converted)): > 100 µM
- IC50 [2]: 1.34 µM
- IC50 (Ramos): 0.08 µM
- IC50 [3]: 0.12 µM
- Activity (Mus musculus [4]): Non-toxic
- Activity (Mus musculus [5]): Non-toxic
- Activity (Mus musculus [6]): Non-toxic
- GI50 (MDA-MB-468; [8]): 0.741 µM
- CC50 (MDA-MB-468; [9]): > 100 µM
- TGI (MDA-MB-468; read-out: Log10TGI (converted)): 39.8 µM
- GI50 (BT-549; [8]): 0.138 µM
- CC50 (BT-549; [9]): > 100 µM
- TGI (BT-549; read-out: Log10TGI (converted)): 0.776 µM
- GI50 [7, 8]: 0.309 µM
- CC50 [7, 9]: > 100 µM
- TGI ([7]; read-out: Log10TGI (converted)): 45.7 µM
- GI50 (MDA-MB-231; [8]): 0.955 µM
- CC50 (MDA-MB-231; [9]): > 100 µM
- TGI (MDA-MB-231; read-out: Log10TGI (converted)): > 100 µM
- GI50 (UO-31; [8]): 3.98 µM
- CC50 (UO-31; [9]): > 100 µM
- TGI (UO-31; read-out: Log10TGI (converted)): > 100 µM
- GI50 (786-0; [8]): 2.63 µM
- CC50 (786-0; [9]): > 100 µM
- TGI (786-0; read-out: Log10TGI (converted)): > 100 µM
- GI50 (OVCAR-8; [8]): 0.24 µM
- CC50 (OVCAR-8; [9]): > 100 µM
- TGI (OVCAR-8; read-out: Log10TGI (converted)): > 100 µM
- GI50 (UACC-62; [8]): 0.513 µM
- CC50 (UACC-62; [9]): 46.8 µM
- TGI (UACC-62; read-out: Log10TGI (converted)): 4.68 µM
- GI50 (M14; [8]): 0.229 µM
- CC50 (M14; [9]): > 100 µM
- TGI (M14; read-out: Log10TGI (converted)): 13.8 µM
